Where “and” joins values, the source holds several entries; their conditions need not be identical. Identical values can stand only once.
Columns and labels:
[1] = molecular target: GABA-A receptor; anion channel; assay: Displacement of [3H]- flunitrazepam from rat GABA-A benzodiazepine receptor; format: protein-complex assay
[2] = Displacement of [3H]flunitrazepam from alpha-1-beta-2-gamma-2 GABA-A receptor subunits expressed in Sf9 cell membranes; set-up: species or system Rattus norvegicus
Method in brief: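 Sf-9 membranes from cells infected with baculovirus carrying α1, β2 and γ2 cDNAs, harvested 60 h postinfection. Assay in normal saline with 6 nM [3H]flunitrazepam, 50 µg membrane protein and six test concentrations; 60 min at 4 °C; glass-fiber filtration, four cold washes, scintillation counting.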

[3] = Displacement of [3H]-Ro- 15-4513 from alpha-1-beta-2-gamma-2 GABA-A receptor subunits expressed in Sf9 cell membranes; set-up: species or system Rattus norvegicus
[4] = molecular target: T1, GABA-A receptor; anion channel (Rattus norvegicus) (UniProt O09028+P15431+P18506+P18508+P19969+P20236+P23574+P23576+P28471+P28473+P30191+P62813+P63079+P63138+Q91ZM7+Q9ES14); assay: Shift in the affinity of [35S]TBPS for the chloride channel of GABAA receptor complex in the presence and absence of compound; format: protein-complex assay
[5] = tested on: Rattus norvegicus; assay: The compound was tested for antagonistic activity against metrazole induced convulsions in rats after ip administration; format: functional
[6] = species: Rattus norvegicus; assay: Chloride ion influx in rat cerebrocortical membranes; format: functional
[7] = molecular target: GABA A receptor alpha-6/beta-2/gamma-2 (Homo sapiens, UniProt P18507+P47870+Q16445); assay: Displacement of [3H]-Ro- 15-4513 from alpha-6-beta-2-gamma-2 GABA-A receptor subunits expressed in Sf9 cell membranes
Sequence of GABA A receptor alpha-6/beta-2/gamma-2 (P47870 whole entry): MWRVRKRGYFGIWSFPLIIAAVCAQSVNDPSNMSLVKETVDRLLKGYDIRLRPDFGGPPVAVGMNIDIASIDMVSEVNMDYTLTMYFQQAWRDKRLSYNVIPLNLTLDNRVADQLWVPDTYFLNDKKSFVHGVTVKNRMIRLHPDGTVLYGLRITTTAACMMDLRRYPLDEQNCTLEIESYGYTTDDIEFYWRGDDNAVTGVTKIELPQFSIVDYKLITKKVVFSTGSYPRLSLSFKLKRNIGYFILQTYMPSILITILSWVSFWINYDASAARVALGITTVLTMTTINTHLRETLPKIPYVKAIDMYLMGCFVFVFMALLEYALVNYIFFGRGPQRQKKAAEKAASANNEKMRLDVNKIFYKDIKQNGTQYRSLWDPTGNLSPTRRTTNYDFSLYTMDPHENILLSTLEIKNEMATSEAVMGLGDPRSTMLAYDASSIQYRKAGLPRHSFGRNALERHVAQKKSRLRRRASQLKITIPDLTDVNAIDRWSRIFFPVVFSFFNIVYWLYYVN
Sequence of GABA A receptor alpha-6/beta-2/gamma-2 (P18507 whole entry): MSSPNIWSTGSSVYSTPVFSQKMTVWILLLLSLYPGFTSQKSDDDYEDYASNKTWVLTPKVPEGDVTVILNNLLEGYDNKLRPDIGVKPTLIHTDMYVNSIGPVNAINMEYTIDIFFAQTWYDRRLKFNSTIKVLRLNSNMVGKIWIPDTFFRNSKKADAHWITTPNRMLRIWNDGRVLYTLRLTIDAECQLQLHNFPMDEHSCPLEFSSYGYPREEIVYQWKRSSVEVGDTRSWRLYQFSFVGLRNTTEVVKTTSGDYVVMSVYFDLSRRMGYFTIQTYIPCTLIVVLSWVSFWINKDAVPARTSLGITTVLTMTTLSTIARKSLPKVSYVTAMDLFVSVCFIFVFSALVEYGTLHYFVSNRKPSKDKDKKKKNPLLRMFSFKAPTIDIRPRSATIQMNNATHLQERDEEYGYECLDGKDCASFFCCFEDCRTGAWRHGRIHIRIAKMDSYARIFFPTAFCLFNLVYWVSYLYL
Sequence of GABA A receptor alpha-6/beta-2/gamma-2 (Q16445 whole entry): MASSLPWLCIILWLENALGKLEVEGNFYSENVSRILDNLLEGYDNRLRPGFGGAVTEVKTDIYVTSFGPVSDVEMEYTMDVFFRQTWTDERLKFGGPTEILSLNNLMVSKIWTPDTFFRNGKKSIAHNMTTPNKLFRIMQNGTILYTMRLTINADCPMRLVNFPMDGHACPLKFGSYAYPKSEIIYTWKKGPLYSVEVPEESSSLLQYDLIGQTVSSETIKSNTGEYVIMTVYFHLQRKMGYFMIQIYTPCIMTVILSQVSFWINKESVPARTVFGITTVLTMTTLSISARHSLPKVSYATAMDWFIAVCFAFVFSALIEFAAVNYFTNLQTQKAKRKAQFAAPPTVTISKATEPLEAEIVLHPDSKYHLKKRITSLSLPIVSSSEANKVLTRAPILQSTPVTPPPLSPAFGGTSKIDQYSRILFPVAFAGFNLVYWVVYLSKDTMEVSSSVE
Method in brief: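 Sf-9 cells infected with baculovirus carrying α6, β2 and γ2 cDNAs, harvested 60 h postinfection; membranes stored at -80 °C in 300 mM sucrose, 5 mM Tris/HCl pH 7.5, 20% glycerol. 50 µg membrane protein with 6 nM [3H]Ro 15-4513 and six test concentrations in normal saline, 60 min at 4 °C; filtered, washed, scintillation counted.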

[8] = tested on: Rattus norvegicus; assay: The compound was tested for antagonistic activity against metrazole induced convulsions in rats, after ip administration; format: functional
[9] = molecular target: T1, GABA-A receptor; anion channel (Rattus norvegicus); assay: Inhibition of [35S]TBPS binding to GABA-A receptor complex; format: protein-complex assay

SMILES | Ki [1] [nM] | Ki [2] [nM] | Ki [3] [nM] | TBPS shift [4] | ED50 [5] [mg/kg] | Chlorine uptake [6] | Ki [7] [nM] | ED50 [8] [mg/kg] | TBPS shift [9]
CC(=O)N1Cc2c(-c3noc(C4CC4)n3)ncn2-c2ccccc21 | 1.5 | 2.7 | 124 | 0.9 | 35 | – | – | – | –
CC(=O)N1Cc2c(C(=O)OC(C)(C)C)ncn2-c2ccccc21 | – | – | – | -0.06 | – | 0 | – | – | –
O=C1CC[C@H]2c3c(-c4noc(C5CC5)n4)ncn3-c3ccccc3N12 | 0.62 | – | – | 1.05 | 1.1 | – | – | – | –
O=C(c1ccccc1)N1Cc2c(-c3noc(C4CC4)n3)ncn2-c2ccc(F)cc21 | 0.58 | 0.4 | > 10000 | 0.98 | – | 0.67 | – | – | –
CC(C)(C)OC(=O)c1ncn2c1CN(C(=O)OC(C)(C)C)c1ccccc1-2 | 5.1 | – | – | 0.45 | – | 0.14 | – | – | –
CC(=O)N1Cc2c(-c3nc(C4CC4)no3)ncn2-c2ccccc21 | 6.6 | – | – | 0.7 | 42 | 0.6 | – | – | –
CN1C(=O)CN=C(c2ccccc2)c2cc(Cl)ccc21 [DIAZEPAM] | – | – | – | – | – | 1 | > 7000 | 0.5 | –
O=C1CCC2c3c(-c4noc(C5CC5)n4)ncn3-c3ccccc3N12 (stereo not given) | 0.87 | – | – | 1.15 | – | 0.29 | – | – | –
O=C(c1ccccc1)N1Cc2c(-c3noc(C4CC4)n3)ncn2-c2cccc(F)c21 | 0.77 | 0.3 | 681 | 0.87 | – | 0.9 | – | 25 | –
O=C(c1ccccc1)N1Cc2c(-c3noc(C4CC4)n3)ncn2-c2ccccc21 | 4.3 | 0.3 | 1140 | 0.5 | – | – | – | – | –
CC(C)OC(=O)N1c2ccccc2-n2cnc(-c3noc(C4CC4)n3)c2C1(C)C | 6.7 | – | – | 1.2 | 3.7 | 0.7 | – | – | –
O=C1OCC2c3c(-c4noc(C5CC5)n4)ncn3-c3ccccc3N12 (stereo not given) | 2.4 | – | – | 0.96 | – | 0.5 | – | – | –
O=C(c1ccccc1Cl)N1Cc2c(-c3noc(C4CC4)n3)ncn2-c2ccccc21 | 1.4 | – | – | 0 | > 50 | 0.28 | – | – | –
CC(C)(C)OC(=O)N1Cc2c(-c3noc(C4CC4)n3)ncn2-c2ccccc21 | 1.9 | – | – | 2.9 | 0.06 | – | – | – | –
COC(=O)N1c2ccccc2-n2cnc(-c3noc(C4CC4)n3)c2C1(C)C | 6.8 | – | – | 1.04 and 0.8 | > 50 | 1.18 and 0.4 | – | – | –
O=C1CC[C@@H]2c3c(-c4noc(C5CC5)n4)ncn3-c3ccccc3N12 | 0.65 | – | – | 0.9 | 1.9 | – | – | – | –
CC(C)(C)OC(=O)c1ncn2c1C1CCC(=O)N1c1ccccc1-2 (stereo not given) | 0.76 | 0.4 | 13.2 | – | > 50 | – | – | – | 0.06
CC(=O)N1Cc2c(-c3noc(C4CC4)n3)ncn2-c2ccc(F)cc21 | 0.69 | 0.6 | 81 | 1.11 | – | – | – | – | –
CC(=O)N1c2ccccc2-n2cnc(-c3noc(C4CC4)n3)c2C1(C)C | 4.8 | – | – | 0.7 | 30 | – | – | – | –
CC(=O)N1Cc2c(-c3noc(C4CC4)n3)ncn2-c2cccc(F)c21 | – | 0.8 | 107 | – | – | – | – | – | –
CC(C)(C)OC(=O)c1ncn2c1CN(C(=O)c1ccccc1Cl)c1ccccc1-2 | 4 | – | – | 0.2 | > 50 | -0.15 | – | – | –
CCOC(=O)c1ncn2c1CN(C)C(=O)c1cc(N=[N+]=[N-])ccc1-2 [Ro-154513] | – | 15 | – | – | – | – | 5.4 | – | –
Cc1ccc(-c2nc3ccc(C)cn3c2CC(=O)N(C)C)cc1 [ZOLPIDEM] | – | – | – | – | 4.4 | – | – | – | –

From ChEMBL document CHEMBL1127668, “Antagonist, partial agonist, and full agonist imidazo[1,5-a]quinoxaline amides and carbamates acting through the GABAA/benzodiazepine receptor” (J Med Chem, 1994)
